Results from ChEMBL document CHEMBL2203085, “Modification of a promiscuous inhibitor shifts the inhibition from γ-secretase to FLT-3” (Bioorg Med Chem Lett, 2012).

Experiments:
H4 [1] = test: Cytotoxicity against human H4 cells at 40 uM; format: cell-based; conditions: h4, 40 µM
Procedure, shortened: (§1)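 H4 APP#9 cells were used for cell-based toxicity testing, and toxicity was scored as yes or no at each concentration tested.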

Gamma-secretase = test: Inhibition of gamma secretase in human H4 cells expressing APP695 assessed as inhibition of Abeta42 production after 20 to 24 hrs by liquid phase electrochemiluminescence assay; format: cell-based
Procedure, shortened: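 Aβ42 generation in H4 APP#9 cells was quantified by a previously described liquid-phase electrochemiluminescence (LPECL) assay of the Aβ42 isoform as the read-out of γ-secretase inhibition.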

H4 [2] = test: Cytotoxicity against human H4 cells at 80 uM; format: cell-based; conditions: h4, 80 µM; procedure, shortened: as §1
H4 [3] = test: Cytotoxicity against human H4 cells at 10 uM; format: cell-based; conditions: h4, 10 µM; procedure, shortened: as §1
[4] = target: Epidermal growth factor receptor (Homo sapiens) (UniProt P00533); test: Inhibition of human recombinant EGFR expressed in insect cells using Ulight-CAGAGAIETDKEYYTVKD as substrate assessed as residual activity at 1 uM after 15 mins relative to staurosporine
Procedure, shortened: (§2)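 Part of a 50-kinase panel screen at a single concentration. Residual activity is given as percent of control specific activity, calculated as (measured specific activity/control specific activity) × 100, with staurosporine as the control. The kinase-specific details are in the supplementary data.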

[5] = target: Inhibitor of nuclear factor kappa-B kinase subunit alpha (Homo sapiens) (UniProt O15111); test: Inhibition of human recombinant IKKalpha expressed in Sf21 cells using + Ulight-IkappaB-alpha as substrate assessed as residual activity at 1 uM after 30 mins relative to staurosporine; procedure, shortened: as §2
[6] = target: Fibroblast growth factor receptor 3 (Homo sapiens) (UniProt P22607); test: Inhibition of human recombinant FGFR3 using Ulight-CAGAGAIETDKEYYTVKD as substrate assessed as residual activity at 1 uM after 90 mins relative to staurosporine; procedure, shortened: as §2
[7] = target: Serine/threonine-protein kinase Chk1 (Homo sapiens) (UniProt O14757); test: Inhibition of human recombinant CHK1 expressed in insect cells using CKRREILSRRPSYRK as substrate assessed as residual activity at 1 uM after 30 mins relative to staurosporine; procedure, shortened: as §2
[8] = target: Receptor-type tyrosine-protein kinase FLT3 (Homo sapiens) (UniProt P36888); test: Inhibition of human recombinant FLT3 expressed in insect cells using Ulight-CAGAGAIETDKEYYTVKD as substrate assessed as residual activity at 1 uM after 90 mins relative to staurosporine; procedure, shortened: as §2
Sequence of Receptor-type tyrosine-protein kinase FLT3 (Homo sapiens) (P36888 whole entry): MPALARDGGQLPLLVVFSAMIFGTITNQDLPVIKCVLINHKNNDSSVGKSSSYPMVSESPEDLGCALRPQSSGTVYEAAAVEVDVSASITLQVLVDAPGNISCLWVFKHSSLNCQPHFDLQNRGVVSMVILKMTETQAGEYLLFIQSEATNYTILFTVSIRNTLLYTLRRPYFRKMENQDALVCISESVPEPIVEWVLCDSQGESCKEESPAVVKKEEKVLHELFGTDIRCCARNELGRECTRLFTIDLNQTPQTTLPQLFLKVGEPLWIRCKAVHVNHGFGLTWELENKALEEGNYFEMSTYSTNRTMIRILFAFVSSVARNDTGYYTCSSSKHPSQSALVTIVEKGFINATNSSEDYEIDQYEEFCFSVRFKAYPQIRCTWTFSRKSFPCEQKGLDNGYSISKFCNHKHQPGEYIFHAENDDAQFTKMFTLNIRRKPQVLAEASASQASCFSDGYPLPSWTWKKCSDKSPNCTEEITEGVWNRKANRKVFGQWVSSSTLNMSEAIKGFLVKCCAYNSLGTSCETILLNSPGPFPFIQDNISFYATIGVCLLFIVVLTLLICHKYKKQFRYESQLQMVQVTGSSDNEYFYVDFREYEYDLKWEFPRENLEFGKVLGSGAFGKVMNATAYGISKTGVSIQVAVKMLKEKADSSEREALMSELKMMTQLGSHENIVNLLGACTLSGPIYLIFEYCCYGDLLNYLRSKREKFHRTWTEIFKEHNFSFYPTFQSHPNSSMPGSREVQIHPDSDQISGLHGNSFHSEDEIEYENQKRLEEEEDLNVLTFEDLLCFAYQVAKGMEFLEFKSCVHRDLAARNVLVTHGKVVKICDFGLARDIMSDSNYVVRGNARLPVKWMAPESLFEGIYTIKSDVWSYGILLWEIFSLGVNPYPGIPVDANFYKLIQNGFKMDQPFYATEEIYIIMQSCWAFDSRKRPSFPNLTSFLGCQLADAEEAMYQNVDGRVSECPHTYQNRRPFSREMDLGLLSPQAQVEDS

H4 [9] = test: Selectivity ratio of IC50 for gamma secretase in human H4 cells to IC50 for human recombinant FLT3; format: cell-based
[10] = target: Tyrosine-protein kinase JAK3 (Homo sapiens) (UniProt P52333); test: Inhibition of human recombinant JAK3 using Ulight-CAGAGAIETDKEYYTVKD as substrate assessed as residual activity at 1 uM after 60 mins relative to staurosporine; procedure, shortened: as §2
Danio rerio = species on record: Danio rerio; test: Toxicity against zebra fish embryo assessed as developmental delay at 20 uM incubated from 4 hrs to 48 hrs post fertilization by microscopic analysis; format: organism-based; conditions: zebrafish, in vivo
Procedure, shortened: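 Zebrafish embryos were collected and kept in E2 medium at 28 °C. Compound was added at 4–5 hpf at 5 or 20 µM alongside untreated controls. Phenotypes were compared with controls at 48 hpf.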

[11] = target: Hepatocyte growth factor receptor (Homo sapiens) (UniProt P08581); test: Inhibition of human recombinant cMET expressed in insect cells using Ulight-CAGAGAIETDKEYYTVKD as substrate assessed as residual activity at 1 uM after 60 mins relative to staurosporine
Sequence of Hepatocyte growth factor receptor (Homo sapiens) (P08581 whole entry): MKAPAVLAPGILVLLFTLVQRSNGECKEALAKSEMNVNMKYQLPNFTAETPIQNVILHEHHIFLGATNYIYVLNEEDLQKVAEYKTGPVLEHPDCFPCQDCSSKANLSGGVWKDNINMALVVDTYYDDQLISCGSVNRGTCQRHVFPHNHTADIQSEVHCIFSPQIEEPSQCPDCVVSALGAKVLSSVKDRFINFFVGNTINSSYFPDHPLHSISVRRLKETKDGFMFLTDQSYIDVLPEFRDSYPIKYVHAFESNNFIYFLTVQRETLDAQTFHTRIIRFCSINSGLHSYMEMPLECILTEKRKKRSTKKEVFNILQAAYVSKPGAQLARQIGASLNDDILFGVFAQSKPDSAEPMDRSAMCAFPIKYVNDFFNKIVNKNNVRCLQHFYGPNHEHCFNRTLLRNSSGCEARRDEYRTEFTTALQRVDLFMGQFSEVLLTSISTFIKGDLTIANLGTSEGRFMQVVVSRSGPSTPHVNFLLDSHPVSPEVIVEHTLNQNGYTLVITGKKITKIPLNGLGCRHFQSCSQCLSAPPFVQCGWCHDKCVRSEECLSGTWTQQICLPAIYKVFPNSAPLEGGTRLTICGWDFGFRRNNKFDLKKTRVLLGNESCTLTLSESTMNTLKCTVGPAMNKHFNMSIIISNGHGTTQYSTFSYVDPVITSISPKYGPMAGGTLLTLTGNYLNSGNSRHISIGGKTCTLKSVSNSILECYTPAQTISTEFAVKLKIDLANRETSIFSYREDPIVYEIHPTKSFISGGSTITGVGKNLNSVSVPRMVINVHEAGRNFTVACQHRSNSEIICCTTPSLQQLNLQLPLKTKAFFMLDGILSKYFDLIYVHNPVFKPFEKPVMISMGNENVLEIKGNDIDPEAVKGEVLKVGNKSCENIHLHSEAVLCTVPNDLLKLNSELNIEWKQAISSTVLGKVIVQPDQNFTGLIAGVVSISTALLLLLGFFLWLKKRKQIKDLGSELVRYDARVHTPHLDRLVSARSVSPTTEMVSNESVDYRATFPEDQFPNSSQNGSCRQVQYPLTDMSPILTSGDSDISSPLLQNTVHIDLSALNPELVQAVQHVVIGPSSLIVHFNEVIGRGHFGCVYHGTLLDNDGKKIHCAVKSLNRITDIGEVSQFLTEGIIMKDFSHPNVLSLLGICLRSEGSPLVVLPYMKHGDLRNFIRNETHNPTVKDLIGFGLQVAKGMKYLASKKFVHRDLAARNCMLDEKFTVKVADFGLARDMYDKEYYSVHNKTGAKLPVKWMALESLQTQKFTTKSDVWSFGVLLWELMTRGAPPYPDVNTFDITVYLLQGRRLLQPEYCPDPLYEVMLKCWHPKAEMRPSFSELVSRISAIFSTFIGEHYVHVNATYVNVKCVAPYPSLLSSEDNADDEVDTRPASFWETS
Procedure, shortened: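 Single-point kinase-panel screen at 1 µM test concentration. Specific activity was measured and expressed as percent of the staurosporine control, calculated as (measured specific activity / control specific activity) × 100.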

[12] = target: 3-phosphoinositide-dependent protein kinase 1 (Homo sapiens) (UniProt O15530); test: Inhibition of human recombinant PDK1 expressed in insect cells using Ulight-FLGFTYVAP as substrate assessed as residual activity at 1 uM after 90 mins relative to staurosporine; procedure, shortened: as §2
[13] = target: Ephrin type-B receptor 4 (Homo sapiens) (UniProt P54760); test: Inhibition of human recombinant EPHB4 expressed in insect cells using Ulight-TK peptide as substrate assessed as residual activity at 1 uM after 90 mins relative to staurosporine; procedure, shortened: as §2
[14] = target: Serine/threonine-protein kinase PLK1 (Homo sapiens) (UniProt P53350); test: Inhibition of human recombinant PLK1 using Ulight-FLGFTYVAP as substrate assessed as residual activity at 1 uM after 60 mins relative to staurosporine; procedure, shortened: as §2
Sequence of Serine/threonine-protein kinase PLK1 (Homo sapiens) (P53350 whole entry): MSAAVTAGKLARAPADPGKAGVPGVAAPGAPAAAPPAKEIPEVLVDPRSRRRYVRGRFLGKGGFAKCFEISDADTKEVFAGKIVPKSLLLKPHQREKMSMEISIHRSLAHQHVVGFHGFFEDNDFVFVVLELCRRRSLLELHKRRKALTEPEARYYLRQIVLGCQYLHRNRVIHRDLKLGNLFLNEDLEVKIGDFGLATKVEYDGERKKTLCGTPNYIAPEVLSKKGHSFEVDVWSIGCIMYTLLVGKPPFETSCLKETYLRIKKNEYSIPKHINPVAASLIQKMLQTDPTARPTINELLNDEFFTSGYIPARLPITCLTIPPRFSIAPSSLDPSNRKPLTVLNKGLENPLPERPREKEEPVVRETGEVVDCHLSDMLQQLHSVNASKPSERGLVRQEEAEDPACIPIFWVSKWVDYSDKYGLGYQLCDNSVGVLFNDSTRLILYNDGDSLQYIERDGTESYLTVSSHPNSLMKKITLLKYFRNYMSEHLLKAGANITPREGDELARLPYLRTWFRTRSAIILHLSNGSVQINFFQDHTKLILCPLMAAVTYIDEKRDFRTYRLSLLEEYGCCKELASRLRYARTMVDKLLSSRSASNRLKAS

[15] = target: Aurora kinase A (Homo sapiens) (UniProt O14965); test: Inhibition of human recombinant Aurora A expressed in Sf21 cells using Ulight-RRRSLLE as substrate assessed as residual activity at 1 uM after 15 mins relative to staurosporine; procedure, shortened: as §2
[16] = target: Serine/threonine-protein kinase Sgk1 (Homo sapiens) (UniProt O00141); test: Inhibition of human recombinant SGK1 using Ulight-RRRSLLE as substrate assessed as residual activity at 1 uM after 30 mins relative to staurosporine; procedure, shortened: as §2
[17] = target: Serine/threonine-protein kinase PAK 4 (Homo sapiens) (UniProt O96013); test: Inhibition of human recombinant PAK4 expressed in insect cells using Ulight-RRRSLLE as substrate assessed as residual activity at 1 uM after 30 mins relative to staurosporine; procedure, shortened: as §2
[18] = target: Fibroblast growth factor receptor 2 (Homo sapiens) (UniProt P21802); test: Inhibition of human recombinant FGFR2 using Ulight-CAGAGAIETDKEYYTVKD as substrate assessed as residual activity at 1 uM after 15 mins relative to staurosporine; procedure, shortened: as §2
Sequence of Fibroblast growth factor receptor 2 (Homo sapiens) (P21802 22-821 limits assumed): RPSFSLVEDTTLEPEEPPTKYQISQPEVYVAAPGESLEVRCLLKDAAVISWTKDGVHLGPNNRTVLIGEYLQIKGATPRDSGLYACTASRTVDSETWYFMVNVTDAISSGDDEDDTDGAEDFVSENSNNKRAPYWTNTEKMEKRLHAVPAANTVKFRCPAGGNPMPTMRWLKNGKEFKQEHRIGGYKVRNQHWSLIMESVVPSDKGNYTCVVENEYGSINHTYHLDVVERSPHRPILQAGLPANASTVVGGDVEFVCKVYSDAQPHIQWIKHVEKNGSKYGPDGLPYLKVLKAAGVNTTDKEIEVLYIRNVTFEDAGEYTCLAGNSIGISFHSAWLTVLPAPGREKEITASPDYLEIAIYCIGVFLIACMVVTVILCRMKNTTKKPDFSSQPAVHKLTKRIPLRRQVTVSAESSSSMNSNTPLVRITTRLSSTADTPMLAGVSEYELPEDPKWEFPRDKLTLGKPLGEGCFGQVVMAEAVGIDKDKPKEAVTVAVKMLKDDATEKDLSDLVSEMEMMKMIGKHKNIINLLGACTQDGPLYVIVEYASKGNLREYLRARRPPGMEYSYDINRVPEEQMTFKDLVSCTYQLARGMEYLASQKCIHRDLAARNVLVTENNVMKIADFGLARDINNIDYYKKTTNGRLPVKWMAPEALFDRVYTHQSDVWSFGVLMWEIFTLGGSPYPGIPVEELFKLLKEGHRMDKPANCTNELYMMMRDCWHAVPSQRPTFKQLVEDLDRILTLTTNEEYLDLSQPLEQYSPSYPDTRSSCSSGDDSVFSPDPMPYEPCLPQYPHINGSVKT

[19] = target: Protein kinase C beta type (Homo sapiens) (UniProt P05771); test: Inhibition of human recombinant PKCbeta2 using CKRREILSRRPSYRK as substrate assessed as residual activity at 1 uM after 15 mins relative to staurosporine; procedure, shortened: as §2
[20] = target: Serine/threonine-protein kinase 26 (Homo sapiens) (UniProt Q9P289); test: Inhibition of human recombinant MST4 using Ulight-TM- PKC as substrate assessed as residual activity at 1 uM after 30 mins relative to staurosporine; procedure, shortened: as §2
Sequence of Serine/threonine-protein kinase 26 (Homo sapiens) (Q9P289 2-416 limits assumed): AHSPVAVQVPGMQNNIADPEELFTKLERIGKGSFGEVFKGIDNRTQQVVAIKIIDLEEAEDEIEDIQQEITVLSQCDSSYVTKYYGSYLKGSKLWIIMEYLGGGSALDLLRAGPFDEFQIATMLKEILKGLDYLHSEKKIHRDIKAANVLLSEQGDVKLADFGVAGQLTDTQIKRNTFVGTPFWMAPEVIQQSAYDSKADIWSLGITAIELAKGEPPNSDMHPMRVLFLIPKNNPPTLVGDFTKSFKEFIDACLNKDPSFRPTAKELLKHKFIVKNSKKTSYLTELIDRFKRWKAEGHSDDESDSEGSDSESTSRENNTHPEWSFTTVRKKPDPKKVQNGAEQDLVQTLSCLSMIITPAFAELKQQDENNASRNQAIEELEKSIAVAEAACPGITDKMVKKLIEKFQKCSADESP

[21] = target: Mitogen-activated protein kinase 1 (Homo sapiens) (UniProt P28482); test: Inhibition of human recombinant ERK2 expressed in Escherichia coli using Ulight-CFFKNIVTPRTPPPSQGK-amide as substrate assessed as residual activity at 1 uM after 15 mins relative to staurosporine; procedure, shortened: as §2
[22] = target: Cyclin-dependent kinase 2/cyclin A (Homo sapiens) (UniProt P24941+P20248+P78396); test: Inhibition of human recombinant CDK2/cyclin A using Ulight-CFFKNIVTPRTPPPSQGK-amide as substrate assessed as residual activity at 1 uM after 30 mins relative to staurosporine; format: protein-complex assay; procedure, shortened: as §2
[23] = target: RAC-alpha serine/threonine-protein kinase (Homo sapiens) (UniProt P31749); test: Inhibition of human recombinant AKT1 expressed in insect cells using CKRREILSRRPSYRK as substrate assessed as residual activity at 1 uM after 60 mins relative to staurosporine; procedure, shortened: as §2
Sequence of RAC-alpha serine/threonine-protein kinase (Homo sapiens) (P31749 whole entry): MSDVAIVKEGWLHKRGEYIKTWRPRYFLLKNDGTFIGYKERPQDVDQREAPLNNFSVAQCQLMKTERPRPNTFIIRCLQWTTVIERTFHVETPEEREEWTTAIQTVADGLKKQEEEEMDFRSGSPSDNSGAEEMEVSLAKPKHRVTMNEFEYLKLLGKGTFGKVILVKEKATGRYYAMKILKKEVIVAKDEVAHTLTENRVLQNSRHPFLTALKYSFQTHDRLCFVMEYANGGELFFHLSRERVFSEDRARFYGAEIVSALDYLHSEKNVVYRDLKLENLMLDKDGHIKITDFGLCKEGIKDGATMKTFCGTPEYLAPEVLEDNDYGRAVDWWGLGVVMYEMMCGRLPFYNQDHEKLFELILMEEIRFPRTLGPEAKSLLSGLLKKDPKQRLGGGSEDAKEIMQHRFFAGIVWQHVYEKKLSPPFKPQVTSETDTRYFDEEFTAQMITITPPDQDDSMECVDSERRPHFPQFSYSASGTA

Homo sapiens = species on record: Homo sapiens; test: Inhibition of human recombinant PKA expressed in Escherichia coli using Ulight-RRRSLLE as substrate assessed as residual activity at 1 uM after 10 mins relative to staurosporine; procedure, shortened: as §2
[24] = target: Serine/threonine-protein kinase MARK1 (Homo sapiens) (UniProt Q9P0L2); test: Inhibition of human recombinant MARK1 using Ulight-RRRSLLE as substrate assessed as residual activity at 1 uM after 30 mins relative to staurosporine; procedure, shortened: as §2
[25] = target: Dual specificity mitogen-activated protein kinase kinase 6 (Homo sapiens) (UniProt P52564); test: Inhibition of human recombinant MKK6 using inactive p38alpha as substrate assessed as residual activity at 1 uM after 10 mins relative to staurosporine; procedure, shortened: as §2
Sequence of Dual specificity mitogen-activated protein kinase kinase 6 (Homo sapiens) (P52564 whole entry): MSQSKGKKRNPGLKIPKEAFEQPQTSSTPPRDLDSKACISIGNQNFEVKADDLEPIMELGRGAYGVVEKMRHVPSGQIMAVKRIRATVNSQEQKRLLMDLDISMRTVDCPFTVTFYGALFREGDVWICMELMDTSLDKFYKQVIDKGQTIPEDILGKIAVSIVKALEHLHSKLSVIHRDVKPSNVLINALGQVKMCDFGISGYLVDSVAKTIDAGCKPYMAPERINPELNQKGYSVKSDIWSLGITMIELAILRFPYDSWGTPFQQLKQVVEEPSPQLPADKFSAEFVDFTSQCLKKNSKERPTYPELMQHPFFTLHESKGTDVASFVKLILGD

[26] = target: Serine/threonine-protein kinase Nek2 (Homo sapiens) (UniProt P51955); test: Inhibition of human recombinant NEK2 expressed in insect cells using Ulight-FLGFTYVAP as substrate assessed as residual activity at 1 uM after 60 mins relative to staurosporine; procedure, shortened: as §2
[27] = target: Glycogen synthase kinase-3 beta (Homo sapiens) (UniProt P49841); test: Inhibition of human recombinant GSK3beta using Ulight-CFFKNIVTPRTPPPSQGK-amide as substrate assessed as residual activity at 1 uM after 90 mins relative to staurosporine; procedure, shortened: as §2
[28] = target: Glycogen synthase kinase-3 alpha (Homo sapiens) (UniProt P49840); test: Inhibition of human recombinant GSK3alpha using Ulight-CFFKNIVTPRTPPPSQGK-amide as substrate assessed as residual activity at 1 uM after 60 mins relative to staurosporine; procedure, shortened: as §2

O=C1Nc2ccc(Cl)cc2/C1=C/c1ccc(OCCCc2nnn[nH]2)cc1
Activity (H4 [1]): Toxic
IC50 (Gamma-secretase): 17.7 µM

CCN(CC)CCOc1ccc(/C=C2\C(=O)Nc3ccc(Cl)cc32)cc1OC
Activity (H4 [1]): Toxic
IC50 (Gamma-secretase): 11.5 µM

COC(=O)c1ccc(COc2ccc(/C=C3\C(=O)Nc4ccc(Cl)cc43)cc2)cc1
Activity (H4 [1]): Non-toxic
IC50 (Gamma-secretase): 38.8 µM

O=C1Nc2ccc(Cl)cc2/C1=C/c1ccc(OCCN2CCOCC2)cc1
Activity (H4 [1]): Non-toxic
IC50 (Gamma-secretase): 11.3 µM

COc1ccc(/C=C2\C(=O)Nc3ccc(Cl)cc32)cc1
Activity (H4 [1]): Non-toxic
IC50 (Gamma-secretase): > 40 µM

Cn1c2ccccc2c2cc(/C=C3\C(=O)Nc4ccc(Cl)cc43)ccc21
IC50 (Gamma-secretase): 19.8 µM
Activity (H4 [2]): Non-toxic

O=C1Nc2ccc(Cl)cc2/C1=C/c1cc(Br)c(O)c(Br)c1
Activity (H4 [1]): Non-toxic
IC50 (Gamma-secretase): 15 µM

Cc1cn(-c2ccc(Oc3ccc(/C=C4\C(=O)Nc5ccc(Cl)cc54)cc3)cc2)cn1
IC50 (Gamma-secretase): 5.4 µM
Activity (H4 [3]): Toxic

CCCCOc1ccc(/C=C2\C(=O)Nc3ccc(Cl)cc32)cc1
Activity (H4 [1]): Non-toxic
IC50 (Gamma-secretase): > 40 µM

CN(C)CCOc1ccc(/C=C2\C(=O)Nc3ccc(Cl)cc32)cc1
Activity (H4 [1]): Non-toxic
IC50 (Gamma-secretase): 7.6 µM

CCN(CC)CCOc1ccc(/C=C2\C(=O)Nc3ccc(Cl)cc32)cc1
Activity [4]: 102%
Activity [5]: 104%
Activity [6]: 92.9%
Activity [7]: 95.8%
Activity [8]: 14.7%
Ratio IC50 (H4 [9]): 1000
Activity [10]: 67.3%
Activity (Danio rerio): Toxic
Activity [11]: 97.2%
Activity [12]: 107%
Activity [13]: 102%
Activity [14]: 100%
Activity [15]: 99.6%
Activity [16]: 96%
Activity [17]: 101%
Activity [18]: 100%
IC50 (Gamma-secretase): 17.7 µM
Activity [19]: 99.4%
Activity [20]: 104%
Activity [21]: 101%
Activity [22]: 93.5%
Activity [23]: 101%
Activity (Homo sapiens): 98.7%
Activity [24]: 99.6%
Activity [25]: 101%
Activity [26]: 107%
Activity [27]: 97%
Activity [28]: 104%
